A short description of series [1]: Kinetic solubility of the compound in pH 7.4 PBS incubated for 24 hrs by UPLC/MS analysis. It is filed as physicochemical. The note with it: buffer, pH 7.4, 24 h.
Series [2] concerns the target Replicase polyprotein 1ab (Severe acute respiratory syndrome coronavirus 2, UniProt P0DTD1). Kind of series: (§1) Inhibition of SARS-CoV-2 RdRp using ATP substrate preincubated with compound for 30 mins followed by substrate addition and measured after 30 mins by Alphascreen microplate reader analysis. In general terms: Bead proximity is the source of the signal in Alpha formats.

The nature of series [3]: Metabolic stability in mouse plasma assessed as half life measured upto 120 mins by LC-MS/MS analysis. It is filed as ADME, cell-free. Put shortly: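 Compound at 2 µM final incubated at 37 °C for up to 2 h in mouse plasma with 5 % DMSO; sampled at 0, 5, 15, 30, 60, 120 min into cold acetonitrile with internal standard, centrifuged, supernatant diluted 1:1 with water and quantified by LC-MS/MS.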

A short description of series [4]: Metabolic stability in mouse liver microsomes assessed as half life preincubated with microsomes for 15 mins followed by NADPH addition and measured upto 60 mins by LC-MS/MS analysis. The note with it: time < 75 min. Format: ADME, Microsome. Put shortly: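 Compound at 4.6 µM final preincubated 15 min at 37 °C with mouse liver microsomes in 0.1 M Tris-HCl pH 7.4, then NADPH, G6P, G6PDH and MgCl2 added; sampled at 0, 5, 15, 30, 60 min into cold acetonitrile with internal standard. LC-MS/MS with positive ESI; percent remaining versus t = 0; half-life from one-phase decay non-linear regression.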
A general note: Microsomes from liver hold many membrane-bound enzymes, among them those of drug oxidation.

Series [5] has as its target Replicase polyprotein 1ab (Severe acute respiratory syndrome coronavirus 2) (UniProt P0DTD1). The description is as §1. Particulars: time 60.0 min.
Another series has as its system SARS-CoV-2. The series is described as follows: Antiviral activity against SARS-CoV-2 human/Czech Republic/951/2020 infected in African green monkey Vero cells pretreated […] followed by viral infection and measured after 48 hrs by viral titer reduction assay. It is filed as functional, organism-based. The note with it: Severe acute respiratory syndrome coronavirus 2, human/Czech Republic/951/2020, Vero.

The subject of the next series is HEK293. Kind of series: Cytotoxicity against HEK293 cells assessed as inhibition of cell growth at 100 uM incubated for 24 to 48 hrs by MTT assay. The note with it: human, hek293, 100 µM, time 24-48 hrs. It is filed as toxicity, cell-based. Put shortly: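 HEK-293 cells grown in DMEM with 2 mM L-glutamine, 10 % heat-inactivated FBS, 1 % penicillin/streptomycin, 37 °C, 5 % CO2; seeded 10,000 cells/well, treated 24 h after seeding for 24 or 48 h, vehicle DMSO 0.5 % final. MTT 0.5 mg/ml for 2 h, formazan dissolved in ethanol, absorbance 570 nm (ref 650 nm); 8 serial dilutions in triplicate, three independent experiments, mean ± SD.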
Background: Tetrazolium assays rely on reduction of a dye to a coloured formazan, in cell work by metabolically active cells.

Calls of active or inactive are those of the source. The rule behind the calls is not given here. Bounds are passed on as bounds.

The values below come from ChEMBL document CHEMBL5223176, “Design, synthesis, docking, and biochemical characterization of non-nucleoside SARS-CoV-2 RdRp inhibitors” (Bioorg Med Chem, 2023).

The term IC50 denotes the concentration that inhibits the measured activity by half. What is called half-life is the time in which the quantity being followed falls by half. As usually defined, the EC50 is the concentration giving half of the maximal effect.

In the case of `CCCCc1c(-c2ccc(O)c(O)c2)oc2cc(O)cc(O)c2c1=O`, the Kinetic_solubility in series [1] was less than 1 µM. For the same molecule, the IC50 in series [2] was 6 µM.

Turning to `O=C(Oc1ccc(O)c(O)c1)c1cc(=O)c2c(O)cccc2o1`, the Kinetic_solubility in series [1] is less than 1 µM.

For the molecule `O=c1cc(-c2ccc(O)c(O)c2)oc2cc(O)cc(O)c12` [LUTEOLIN], the half-life in series [3] was greater than 1 h; in series [4], greater than 2 h.

With `O=C(Nc1ccc(O)c(O)c1)c1cc(=O)c2c(O)cccc2o1`, the half-life in series [3] was 1 h; in series [4] it was 1.38 h. The molecule further came in with a Kinetic_solubility in series [1] of 65 µM.

In turn, `O=c1cc(/C=C/c2ccc(O)c(O)c2)oc2cccc(O)c12` returned a Kinetic_solubility in series [1] of less than 1 µM.

On to `O=c1cc(C(CCCC(F)(F)F)c2ccc(O)c(O)c2)oc2cccc(O)c12` (stereo not drawn), for which the inhibition entry in series [5] was “inactive”.

The molecule `Cc1c(-c2ccc(O)c(O)c2)oc2cc(O)cc(O)c2c1=O` had a Kinetic_solubility in series [1] of 32 µM.

Consider `O=C(N[C@@H](Cc1ccc(O)cc1)C(=O)O)c1cc(-c2ccccc2)c(=O)n2c1sc1ccc(OC3CCCCC3)cc12`, for which the EC50 with SARS-CoV-2 worked out at 0.65 µM.

With `O=c1c(O)c(-c2ccc(O)c(O)c2)oc2cc(O)cc(O)c12` [QUERCETIN], the half-life in series [3] is greater than 1 h; in series [4], 0.117 h.

Turning to `O=c1c(OCCCO)c(-c2ccc(O)c(O)c2)oc2cc(O)cc(O)c12`, the half-life in series [3] was 1 h; in series [4] it was 1.5 h. In addition, the Activity entry in the series with HEK293 was “Non-Toxic”.

In the case of `CC(c1ccc(O)c(O)c1)c1cc(=O)c2c(O)cccc2o1` (stereo not drawn), the half-life in series [3] is greater than 1 h; in series [4], greater than 2 h. Besides, the Kinetic_solubility in series [1] amounted to 165 µM. For the same molecule, the Activity entry with HEK293 is listed as “Non-Toxic”.

In the case of `CCCCOc1c(-c2ccc(O)c(O)c2)oc2cc(O)cc(O)c2c1=O`, the half-life in series [3] was greater than 1 h; in series [4], greater than 2 h. In series [1], this molecule registered a Kinetic_solubility of 156 µM. The Activity result in the series with HEK293 is listed as “Non-Toxic”.

Take `O=C(NCCNC(=S)Nc1ccc(O)c(O)c1)c1cc(=O)c2c(O)cccc2o1`: in series [1], the Kinetic_solubility was less than 1 µM.

In the case of `O=c1cc(CCc2ccc(O)c(O)c2)oc2cccc(O)c12`, the half-life in series [3] is greater than 1 h; in series [4] it was greater than 2 h. Also, in series [1], the Kinetic_solubility was determined as 67 µM.

The molecule `CCCc1c(-c2ccc(O)c(O)c2)oc2cc(O)cc(O)c2c1=O` displayed a Kinetic_solubility in series [1] of 13 µM.

As to `O=c1cc(Cc2ccc(O)c(O)c2)oc2cccc(O)c12`, the half-life in series [3] is greater than 1 h; in series [4] it was greater than 2 h. This molecule displayed a Kinetic_solubility in series [1] of 63 µM.

Consider `CCCCC(c1ccc(O)c(O)c1)c1cc(=O)c2c(O)cccc2o1` (stereo not drawn), for which the 50% inhibitory concentration (IC50) in series [2] is greater than 100 µM.

For the molecule `O=c1c(OCCO)c(-c2ccc(O)c(O)c2)oc2cc(O)cc(O)c12`, the values for the half-life in series [3] and in series [4] were greater than 1 h and greater than 2 h, respectively. The molecule further displayed a Kinetic_solubility in series [1] of 167 µM. In the series with HEK293, the Activity entry is “Non-Toxic”.
